Article PMC8426090 (ACS chemical neuroscience, 2021)
Entries after “also recorded” stand apart in the source; their conditions may differ. Structures can show the parent of a compound that is named as a salt.

Experiments:
D2^high = conditions: cited from earlier work
dopamine D2 receptor [1] = molecular target: dopamine D2 receptor (Rattus norvegicus, UniProt P61169); experiment: in vitro autoradiography on rat brain sections; assay type: binding; conditions: transaxial and coronal/transversal sections; excess competitor
Chain of dopamine D2 receptor (Rattus norvegicus, UniProt P61169) (P61169 whole entry): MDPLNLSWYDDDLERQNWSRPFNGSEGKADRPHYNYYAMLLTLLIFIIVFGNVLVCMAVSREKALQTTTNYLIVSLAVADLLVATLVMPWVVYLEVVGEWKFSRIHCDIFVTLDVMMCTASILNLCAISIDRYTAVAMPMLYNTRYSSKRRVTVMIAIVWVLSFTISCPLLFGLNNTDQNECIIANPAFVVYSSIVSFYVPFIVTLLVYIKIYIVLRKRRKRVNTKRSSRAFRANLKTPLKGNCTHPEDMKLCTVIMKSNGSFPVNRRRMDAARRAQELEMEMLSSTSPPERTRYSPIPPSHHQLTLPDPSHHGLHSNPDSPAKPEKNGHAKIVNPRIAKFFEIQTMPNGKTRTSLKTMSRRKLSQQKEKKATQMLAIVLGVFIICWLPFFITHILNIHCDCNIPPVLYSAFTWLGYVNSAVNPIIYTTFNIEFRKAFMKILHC

dopamine D2 receptor [2] = conditions: co-incubation with guanylylimidodiphosphate; cited from earlier work
[3] = human liver microsome stability assay; assay type: in vitro ADME; conditions: 1 h (60 min), 37 °C, NADPH 1 mM, pooled human liver microsomes
In short: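 Test compound (from a 100× stock) preincubated 5 min at 37 °C with pooled human liver microsomes in 100 mM phosphate buffer pH 7.4. NADPH (1 mM final) started the reaction, run 30 or 60 min at 37 °C and quenched with cold acetonitrile. Supernatant analysed by C18 HPLC (UV 265 nm), with remaining parent expressed relative to the 0 min sample. Dextromethorphan was the positive control; negative controls were heat-inactivated microsomes and no NADPH. Triplicate.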

[4] = system: other receptors of the D2 receptor family; other receptors found in the brain; conditions: cited from earlier work
[5] = biodistribution of [3H]MCL-536 in the rat brain; assay type: in vivo, Sprague–Dawley rats; conditions: for uptake in striatum, % injected dose per gram wet tissue: 15 min after tail vein injection
[6] = biodistribution of [3H]MCL-536 in peripheral organs; assay type: in vivo, Sprague–Dawley rats

For `C[C@H](N)Cc1ccccc1` [Amphetamine, d-amphetamine sulfate], the “increase in D2high, measured in the striatum in vivo” value (D2^high; in vivo) is listed as ~2.36 fold and the “elevation of D2high in vitro in the same tissue” value (D2^high; striatum, in vitro) is listed as 2.44 fold.
For `Nc1nc2c(ncn2[C@@H]2O[C@H](COP(=O)(O)OP(=O)(O)NP(=O)(O)O)[C@@H](O)[C@H]2O)c(=O)[nH]1` [Gpp(NH)p, guanylylimidodiphosphate], the “effect on binding of [3H]MCL-536 on brain sections (summary statements)” value (“effect on binding” for short) (dopamine D2 receptor [1]) is listed as “abolished binding” and the “binding of [3H]MCL-536 to D2high on co-incubation” value (dopamine D2 receptor [2]) is listed as “abolished binding to D2^high”.
In the case of `[3H]C(C)C([3H])N1CCc2cc(OCCCF)cc3c2[C@H]1Cc1cccc(O)c1-3` (stereo partly shown) [MCL-536], the “compound remaining intact after incubation with human liver microsomes” value [3] is listed as “about 75%”, the “affinity for other receptors found in the brain / other receptors tested” value [4] is listed as “little to no affinity” and the “affinity for other receptors of the D2 receptor family” value [4] is listed as “but not for the other receptors of the D2 subfamily; also recorded: but not to other receptors of the D2 receptor family”.
For `CCCN1CCc2cccc3c2[C@H]1Cc1ccc(O)c(O)c1-3` [NPA, (R)-(−)-N-n-propylnorapomorphine], the “effect on binding” value (dopamine D2 receptor [1]) was “abolished”.
In the case of `[3H]C(C)C([3H])N1CCc2cc(OCCCF)cc3c2[C@H]1Cc1cccc(O)c1-3` (stereo partly shown) [[^3H]MCL-536], the “brain uptake values 4 h after injection” value ([5]; 4 h after injection) is reported as “almost baseline”, the “uptake in striatum, % injected dose per gram wet tissue” value ([5]; female rats) is reported as 0.42 %ID/g and the “course of %ID/g in the striatum” value ([5]; females, 60 min postinjection) is reported as “stable”. The “baseline binding in cerebellum” value ([5]; male and female rats) was ≤ 0.1 %ID/g, the “uptake in striatum, % injected dose per gram wet tissue” value ([5]; male rats) was 0.28 %ID/g and the “decline of %ID/g in the striatum” value ([5]; males, 60 min postinjection) was “about 25%”. For the same compound, the “time of maximum %ID/g in peripheral tissues” value ([6]; all peripheral tissues) was 15 min, the “reduction of levels in fatty tissue” value ([6]; at 60 min) was “about 2/3” and the “decline of %ID/g in the kidneys” value ([6]; by 60 min, both sexes) was “about 60%”.
With `CCN1CCC[C@H]1CNC(=O)c1c(O)c(Cl)cc(Cl)c1OC` [raclopride] the “effect on binding” value (dopamine D2 receptor [1]) was “completely abolished”.
With `CCN1CCCC1CNC(=O)c1cc(S(N)(=O)=O)ccc1OC` (stereo not shown) [sulpiride] the “effect on binding” value (dopamine D2 receptor [1]) was “completely abolished”.
